Data reported in ChEMBL document CHEMBL1138050, “Furan-2-ylmethylene thiazolidinediones as novel, potent, and selective inhibitors of phosphoinositide 3-kinase gamma” (J Med Chem, 2006).
Active and inactive are the calls of the source. The rule behind the calls is not given here.

Experiments:
[1] = biological target: T1, Phosphatidylinositol 4,5-bisphosphate 3-kinase catalytic subunit gamma isoform (Homo sapiens, UniProt P48736); test: Inhibition of human PI3Kgamma at 1 uM
Summary of the method: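 Primary screen of PI3Kγ lipid kinase (SPA, ATP/[γ33P]ATP with PtdIns substrate); percent inhibition at 1 µM compound.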
Target sequence in this assay (P48736 whole entry, looked up, canonical isoform): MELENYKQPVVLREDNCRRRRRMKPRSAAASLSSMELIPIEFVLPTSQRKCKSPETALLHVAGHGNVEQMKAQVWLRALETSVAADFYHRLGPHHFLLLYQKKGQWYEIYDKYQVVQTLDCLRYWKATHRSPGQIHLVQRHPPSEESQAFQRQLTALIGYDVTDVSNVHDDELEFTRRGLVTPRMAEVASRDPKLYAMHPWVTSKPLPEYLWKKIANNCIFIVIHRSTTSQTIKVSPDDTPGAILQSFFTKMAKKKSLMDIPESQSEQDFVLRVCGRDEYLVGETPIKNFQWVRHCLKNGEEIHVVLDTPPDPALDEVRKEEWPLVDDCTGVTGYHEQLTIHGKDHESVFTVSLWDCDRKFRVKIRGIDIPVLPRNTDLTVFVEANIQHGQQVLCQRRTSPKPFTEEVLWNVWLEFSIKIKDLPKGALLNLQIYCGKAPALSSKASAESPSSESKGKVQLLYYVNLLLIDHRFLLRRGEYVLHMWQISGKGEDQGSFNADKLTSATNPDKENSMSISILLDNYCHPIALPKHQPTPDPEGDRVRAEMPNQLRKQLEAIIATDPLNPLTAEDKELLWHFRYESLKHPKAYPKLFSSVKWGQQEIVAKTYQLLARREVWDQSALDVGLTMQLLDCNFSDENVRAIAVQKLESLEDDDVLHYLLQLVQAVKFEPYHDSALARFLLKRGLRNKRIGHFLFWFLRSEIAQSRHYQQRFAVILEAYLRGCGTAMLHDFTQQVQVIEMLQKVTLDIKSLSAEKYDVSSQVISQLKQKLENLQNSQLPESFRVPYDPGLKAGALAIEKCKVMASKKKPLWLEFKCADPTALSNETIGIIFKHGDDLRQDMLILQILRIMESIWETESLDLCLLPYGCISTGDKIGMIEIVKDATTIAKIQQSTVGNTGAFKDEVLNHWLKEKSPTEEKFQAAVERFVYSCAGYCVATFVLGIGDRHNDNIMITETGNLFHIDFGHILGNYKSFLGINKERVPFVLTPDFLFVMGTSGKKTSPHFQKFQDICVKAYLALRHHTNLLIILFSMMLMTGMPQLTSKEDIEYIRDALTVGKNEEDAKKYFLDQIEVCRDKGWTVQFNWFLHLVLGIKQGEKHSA

[2] = biological target: T1, Phosphatidylinositol 4,5-bisphosphate 3-kinase catalytic subunit gamma isoform; test: Inhibition of human PI3Kgamma
Target sequence in this assay (P48736 whole entry, canonical isoform): as the sequence (P48736 whole entry, looked up, canonical isoform) above

[3] = Dissociation constant, pKa of the compound; assay type: physicochemical
Summary of the method: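 UV-metric titration under argon at 25 ± 0.5 °C. 10 mM DMSO stock diluted into 0.15 M KCl containing 60, 50, 40 or 30 wt% MeOH, with 0.25 mM KH2PO4. Brought to pH 11.0 with 0.5 M KOH, then titrated with 0.5 M HCl to pH 4, at most 0.15 pH unit per step. UV 200-500 nm recorded after each addition; Yasuda-Shedlovsky extrapolation to zero cosolvent.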

RAW264.7 = test: Inhibition of C5a-mediated PKB/Akt phosphorylation in mouse Raw264 macrophage; assay type: functional, cell-based
Summary of the method: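 Raw-264 murine macrophages starved 3 h in serum-free medium, pretreated 30 min with inhibitor or DMSO, then stimulated 5 min with 50 nM C5a. Phospho-Ser-473 Akt measured by ELISA. Concentration-response; IC50. Mean ± standard deviation of four independent experiments done in triplicate.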

[4] = biological target: Phosphatidylinositol 4,5-bisphosphate 3-kinase catalytic subunit alpha isoform (Homo sapiens, UniProt P42336); test: Inhibition of human PI3Kalpha
Sequence of Phosphatidylinositol 4,5-bisphosphate 3-kinase catalytic subunit alpha isoform (P42336 whole entry, canonical isoform): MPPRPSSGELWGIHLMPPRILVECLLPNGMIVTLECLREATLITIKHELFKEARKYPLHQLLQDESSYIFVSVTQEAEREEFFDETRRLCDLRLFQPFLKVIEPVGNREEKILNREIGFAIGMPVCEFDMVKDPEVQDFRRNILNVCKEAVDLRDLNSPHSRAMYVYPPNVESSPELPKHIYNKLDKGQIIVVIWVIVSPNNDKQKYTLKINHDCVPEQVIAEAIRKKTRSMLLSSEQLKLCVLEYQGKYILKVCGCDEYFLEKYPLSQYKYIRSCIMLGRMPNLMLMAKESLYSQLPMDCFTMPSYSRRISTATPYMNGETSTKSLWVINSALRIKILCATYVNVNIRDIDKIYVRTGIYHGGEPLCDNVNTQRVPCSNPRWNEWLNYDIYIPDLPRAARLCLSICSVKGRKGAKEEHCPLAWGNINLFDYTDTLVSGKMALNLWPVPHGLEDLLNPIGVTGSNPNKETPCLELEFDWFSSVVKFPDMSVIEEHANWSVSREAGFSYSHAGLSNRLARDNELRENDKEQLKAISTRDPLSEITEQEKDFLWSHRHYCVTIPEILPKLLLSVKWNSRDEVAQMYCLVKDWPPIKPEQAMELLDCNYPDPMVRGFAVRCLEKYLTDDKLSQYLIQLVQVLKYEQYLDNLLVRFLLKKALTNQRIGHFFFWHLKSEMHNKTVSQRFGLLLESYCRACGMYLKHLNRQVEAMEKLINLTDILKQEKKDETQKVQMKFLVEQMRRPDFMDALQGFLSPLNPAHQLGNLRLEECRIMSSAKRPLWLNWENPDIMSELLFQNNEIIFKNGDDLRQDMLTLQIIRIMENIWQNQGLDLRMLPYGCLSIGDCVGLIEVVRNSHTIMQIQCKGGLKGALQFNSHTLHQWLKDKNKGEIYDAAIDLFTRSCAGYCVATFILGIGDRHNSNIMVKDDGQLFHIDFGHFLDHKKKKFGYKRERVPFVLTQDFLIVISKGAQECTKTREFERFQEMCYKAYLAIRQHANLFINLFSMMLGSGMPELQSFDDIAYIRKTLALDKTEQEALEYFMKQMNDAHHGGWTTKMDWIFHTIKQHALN

THP-1 [5] = test: Inhibition of CSF-1-induced PKB/Akt phosphorylation in THP1 cells; settings: Homo sapiens
THP-1 [6] = test: Inhibition of MCP1-induced PKB/Akt phosphorylation in THP1 cells; assay type: functional, cell-based; settings: Homo sapiens
Summary of the method: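 THP-1 monocytes starved 3 h in serum-free medium and pretreated with inhibitor or DMSO (15 min in methods; 20 min in figure legend). Stimulated with 100 nM MCP-1/CCL2 for 30 s, or with 50 ng/mL CSF-1 for 5 min. Phospho-Ser-473 and total Akt detected by Western blot and quantified.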

THP-1 [7] = test: Inhibition of MCP1-induced chemotaxis of THP1 cells; assay type: functional, cell-based; settings: Homo sapiens
[8] = biological target: T2, Phosphatidylinositol 4,5-bisphosphate 3-kinase catalytic subunit delta isoform (Homo sapiens, UniProt O00329); test: Inhibition of human PI3Kdelta
T2 sequence (O00329 whole entry): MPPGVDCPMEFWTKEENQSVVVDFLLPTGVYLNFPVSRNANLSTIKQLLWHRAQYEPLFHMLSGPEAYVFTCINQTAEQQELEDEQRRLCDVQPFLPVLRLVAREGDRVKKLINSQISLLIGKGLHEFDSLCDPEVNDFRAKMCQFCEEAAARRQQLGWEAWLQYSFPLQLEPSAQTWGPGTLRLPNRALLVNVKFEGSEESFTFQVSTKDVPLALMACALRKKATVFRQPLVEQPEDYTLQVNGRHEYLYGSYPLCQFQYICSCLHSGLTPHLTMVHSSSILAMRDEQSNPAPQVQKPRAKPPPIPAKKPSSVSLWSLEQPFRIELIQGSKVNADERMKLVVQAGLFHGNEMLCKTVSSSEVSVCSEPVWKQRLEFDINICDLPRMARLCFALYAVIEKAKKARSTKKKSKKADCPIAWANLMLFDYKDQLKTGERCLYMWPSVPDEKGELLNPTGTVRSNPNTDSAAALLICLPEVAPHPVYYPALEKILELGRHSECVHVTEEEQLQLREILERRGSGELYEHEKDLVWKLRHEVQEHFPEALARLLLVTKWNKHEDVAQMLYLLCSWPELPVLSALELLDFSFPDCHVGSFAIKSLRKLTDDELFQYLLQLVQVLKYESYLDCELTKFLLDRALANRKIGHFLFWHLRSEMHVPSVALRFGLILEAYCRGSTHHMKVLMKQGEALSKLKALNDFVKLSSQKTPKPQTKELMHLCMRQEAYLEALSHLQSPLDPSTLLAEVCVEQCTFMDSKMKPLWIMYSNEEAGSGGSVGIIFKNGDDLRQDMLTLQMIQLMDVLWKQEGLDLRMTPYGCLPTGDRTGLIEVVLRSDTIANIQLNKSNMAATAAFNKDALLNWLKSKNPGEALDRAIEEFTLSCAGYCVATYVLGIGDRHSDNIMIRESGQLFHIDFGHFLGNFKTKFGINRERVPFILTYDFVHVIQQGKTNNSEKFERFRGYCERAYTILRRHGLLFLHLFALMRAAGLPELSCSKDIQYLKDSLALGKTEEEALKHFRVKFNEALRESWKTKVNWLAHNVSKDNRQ

Mast cell = test: Inhibition of SCF-induced PKB/Akt phosphorylation in mouse mast cells at 20 uM; assay type: functional, cell-based
Summary of the method: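 Bone marrow mast cells from 4- to 8-week-old wild-type mice, derived ≥4 weeks in 20 ng/mL SCF plus 20 ng/mL IL-3 and confirmed c-kit+ by FACS. Cells at 2.5 × 10^6/mL starved 24 h without SCF/IL-3, preincubated 20 min with compound or 1% DMSO, stimulated 15 min at 37 °C with 20 ng/mL SCF. Fixed in 1.5% paraformaldehyde, permeabilized with 0.2% Triton X-100, phospho-Ser-473 Akt read by FACS.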

[9] = biological target: Phosphatidylinositol 4,5-bisphosphate 3-kinase catalytic subunit beta isoform (Homo sapiens, UniProt P42338); test: Inhibition of human PI3Kbeta
Sequence of Phosphatidylinositol 4,5-bisphosphate 3-kinase catalytic subunit beta isoform (P42338 whole entry, canonical isoform): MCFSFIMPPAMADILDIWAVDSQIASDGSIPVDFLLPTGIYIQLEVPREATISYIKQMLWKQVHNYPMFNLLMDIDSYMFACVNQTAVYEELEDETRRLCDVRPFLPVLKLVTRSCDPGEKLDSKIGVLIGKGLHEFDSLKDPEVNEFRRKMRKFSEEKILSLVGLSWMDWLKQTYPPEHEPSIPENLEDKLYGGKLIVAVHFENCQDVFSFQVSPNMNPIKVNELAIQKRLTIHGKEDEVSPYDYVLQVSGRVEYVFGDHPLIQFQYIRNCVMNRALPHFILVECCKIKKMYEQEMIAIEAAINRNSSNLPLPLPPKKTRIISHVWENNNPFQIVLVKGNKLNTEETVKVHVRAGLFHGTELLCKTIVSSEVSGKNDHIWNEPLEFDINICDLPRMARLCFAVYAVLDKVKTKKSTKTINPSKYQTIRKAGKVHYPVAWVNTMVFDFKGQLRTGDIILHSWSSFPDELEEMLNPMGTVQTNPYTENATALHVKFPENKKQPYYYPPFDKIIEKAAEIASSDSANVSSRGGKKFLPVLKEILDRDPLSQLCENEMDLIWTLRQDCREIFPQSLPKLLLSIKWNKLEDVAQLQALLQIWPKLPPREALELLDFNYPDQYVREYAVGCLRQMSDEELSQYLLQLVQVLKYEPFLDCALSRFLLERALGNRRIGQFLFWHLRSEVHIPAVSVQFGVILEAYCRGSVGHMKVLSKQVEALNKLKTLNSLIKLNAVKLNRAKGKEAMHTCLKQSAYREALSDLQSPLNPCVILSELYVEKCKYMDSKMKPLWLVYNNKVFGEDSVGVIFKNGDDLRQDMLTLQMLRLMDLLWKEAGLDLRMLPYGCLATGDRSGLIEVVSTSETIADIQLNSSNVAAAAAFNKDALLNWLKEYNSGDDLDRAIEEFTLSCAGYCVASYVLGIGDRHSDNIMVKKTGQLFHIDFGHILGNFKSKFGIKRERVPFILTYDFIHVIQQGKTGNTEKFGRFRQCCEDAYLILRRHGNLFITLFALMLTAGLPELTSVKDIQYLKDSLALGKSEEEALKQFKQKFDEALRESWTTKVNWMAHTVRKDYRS

Row | Structure (SMILES) | IC50 [2] | IC50 [4] | also measured
1 | O=C1NC(=O)/C(=C/c2ccc(-c3ccccc3O)s2)S1 |  |  | inhibition [1]: 27%
2 | O=C1NC(=O)/C(=C/c2ccc(-c3ccoc3)o2)S1 | 840 nM |  | 
3 | O=C(O)Cc1cccc(-c2ccc(/C=C3\SC(=O)NC3=O)o2)c1 |  |  | inhibition [1]: 15%
4 | O=C1NC(=O)/C(=C/c2ccc(-c3ccc([N+](=O)[O-])o3)o2)S1 | 20000 nM |  | 
5 | COc1ccccc1-c1ccc(/C=C2\SC(=O)NC2=O)o1 |  |  | inhibition [1]: 44%
6 | O=C1NC(=O)/C(=C/c2ccc(-c3cc(F)ccc3O)o2)S1 | 37 nM | 455 nM | pKa [3]: 9.1; IC50 (RAW264.7): 1710 nM
7 | O=C1NC(=S)S/C1=C\c1ccc(-c2ccc([N+](=O)[O-])cc2Br)o1 | 3600 nM |  | 
8 | O=C1NC(=O)/C(=C/c2ccc(-c3ccccc3F)o2)S1 | 1200 nM |  | 
9 | O=c1cc(N2CCOCC2)oc2c(-c3ccccc3)cccc12 [LY-294002] |  |  | IC50 (THP-1 [5]): 1010 nM; IC50 (THP-1 [6]): 1650 nM; IC50 (THP-1 [7]): 37000 nM; IC50 [8]: 1330 nM; IC50 (RAW264.7): 10000 nM; Activity (Mast cell): Active
10 | O=C1NC(=O)/C(=C/c2ccc(-c3ccc(F)cc3O)s2)S1 |  |  | inhibition [1]: 4%
11 | O=C1NC(=O)/C(=C/c2ccc(-c3cccc([N+](=O)[O-])c3)o2)S1 |  |  | inhibition [1]: 24%
12 | O=C1NC(=O)/C(=C/c2ccc(-c3ccccn3)o2)S1 | 110 nM | 185 nM | IC50 (RAW264.7): 3650 nM
13 | O=C1NC(=O)/C(=C/c2ccc(-c3ccc(O)cc3F)o2)S1 | 260 nM | 1000 nM | 
14 | COC(=O)c1cccc(-c2ccc(/C=C3\SC(=O)NC3=O)o2)c1 | 13500 nM |  | 
15 | COc1cc(F)ccc1-c1ccc(/C=C2\SC(=O)NC2=O)o1 |  |  | inhibition [1]: 11%
16 | O=C1NC(=O)/C(=C/c2ccc(-c3cccc(O)c3)o2)S1 | 290 nM | 1800 nM | 

Row | Structure (SMILES) | IC50 [2] | IC50 [4] | also measured
17 | COC(=O)c1ccc(-c2ccc(/C=C3\SC(=O)NC3=O)o2)c(O)c1 | 29 nM | 210 nM | pKa [3]: 8.7; IC50 (RAW264.7): 720 nM
18 | O=C(O)Cc1ccccc1-c1ccc(/C=C2\SC(=O)NC2=O)o1 |  |  | inhibition [1]: 12%
19 | O=C1NC(=O)/C(=C/c2ccc(-c3cccc4cccnc34)o2)S1 |  |  | inhibition [1]: 17%
20 | O=C1NC(=O)/C(=C/c2ccc(-c3ccccc3Cl)o2)S1 | 20000 nM |  | 
21 | COc1cccc(-c2ccc(/C=C3\SC(=O)NC3=O)o2)c1 | 2600 nM |  | 
22 | O=C1NC(=O)/C(=C/c2ccc(-c3ccc4c(c3)OCO4)o2)S1 | 20000 nM | 20000 nM | 
23 | COC(=O)c1ccccc1-c1ccc(/C=C2\SC(=O)NC2=O)o1 |  |  | inhibition [1]: 2%
24 | O=C1NC(=O)/C(=C/c2ccc(-c3cccc([N+](=O)[O-])c3O)o2)S1 | 80 nM | 1250 nM | 
25 | O=C1NC(=S)S/C1=C\c1ccc(-c2cc([N+](=O)[O-])ccc2O)o1 | 200 nM | 600 nM | 
26 | CC(=O)Nc1ccccc1-c1ccc(/C=C2\SC(=O)NC2=O)o1 |  |  | inhibition [1]: 24%
27 | O=C1NC(=O)/C(=C/c2ccc(-c3cc(O)ccc3O)o2)S1 | 20 nM | 100 nM | 
28 | Nc1ccc([N+](=O)[O-])cc1-c1ccc(/C=C2\SC(=O)NC2=O)o1 |  |  | inhibition [1]: 18%
29 | O=C1NC(=O)/C(=C/c2ccc(-c3ccccc3)o2)S1 | 20000 nM |  | 
30 | O=C1NC(=O)/C(=C/c2ccc(-c3ccc(O)cc3)o2)S1 | 380 nM | 3600 nM | 
31 | O=C1NC(=O)/C(=C/c2ccc(-c3ccccc3C(=O)O)o2)S1 |  |  | inhibition [1]: 4%

More lines, main results first:

Row | IC50 [2] | IC50 [4] | Structure (SMILES) | also measured
32 | 3800 nM |  | O=C1NC(=O)/C(=C/c2ccc(-c3ccc(F)cc3F)o2)S1 | 
33 | 4300 nM |  | O=C1NC(=O)/C(=C/c2ccc(-c3cccc(C(=O)O)c3)o2)S1 | 
34 | 20 nM | 190 nM | O=C1NC(=O)/C(=C/c2ccc(-c3ccc(O)cc3O)o2)S1 | pKa [3]: 8.7; IC50 (RAW264.7): 3490 nM
35 | 530 nM | 1350 nM | O=C1NC(=O)/C(=C/c2ccc(-c3cc(C(=O)O)ccc3O)o2)S1 | pKa [3]: 8.6
36 | 56 nM | 600 nM | O=C1NC(=O)/C(=C/c2ccc(-c3cc(OC(F)(F)F)ccc3O)o2)S1 | pKa [3]: 8.7; IC50 (RAW264.7): 880 nM
37 | 40 nM | 220 nM | N#Cc1ccc(O)c(-c2ccc(/C=C3\SC(=O)NC3=O)o2)c1 | pKa [3]: 7.3
38 | 920 nM | > 20000 nM | O=C1NC(=S)S/C1=C\c1ccc(-c2cccc(C(=O)O)c2)o1 | 
39 | 950 nM | 630 nM | O=C1NC(=O)/C(=C/c2ccc(-c3cccnc3)o2)S1 | 
40 | 29 nM | 340 nM | O=C1NC(=O)/C(=C/c2ccc(-c3cc(F)cc(F)c3O)s2)S1 | IC50 (RAW264.7): 1390 nM
41 | 43 nM | 545 nM | O=C1NC(=O)/C(=C/c2ccc(-c3cc(Cl)ccc3O)o2)S1 | pKa [3]: 8.9
42 | 39 nM | 500 nM | Cc1ccc(O)c(-c2ccc(/C=C3\SC(=O)NC3=O)o2)c1 | pKa [3]: 9.7; IC50 (RAW264.7): 1060 nM
43 | 30 nM | 330 nM | O=C1NC(=O)/C(=C/c2ccc(-c3ccccc3O)o2)S1 | IC50 [9]: 20000 nM; pKa [3]: 9.5; IC50 [8]: > 5000 nM; IC50 (RAW264.7): 810 nM
